Sampled rows, rich in hits. Any-hit rate of the full collection: about 3.5%.
PGC1a acetyl inh: lowers PGC1a acetylation signal in U2OS cells; AlphaScreen anti-acetyl-lysine; with virally co-expressed GCN5 acetyltransferase; inhibition, % at 15.6 µM; hit rate 0.17% among 350,000;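 active means every replicate shows inhibition of at least 40%; inconclusive means mean inhibition at least 40% but some replicate below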
DENV2 CPE rescue: protects cells from dengue virus 2 cytopathic effect; DENV2-infected cells, cytopathic effect rescue, plate reader; CPE inhibition, % at 9.99 µM; hit rate 1.7% among 350,000; AID 651640; in the data active means CPE inhibition above about 20%, passing the limit was not always enough; inconclusive means no clear call, values can overlap the other calls; tested in BHK-21 cells
Ecoli rRNA inh: inhibits bacterial ribosomal RNA function over humanized ribosomes. E. coli WT GFP vs humanized-ribosome RFP mutants, fluorescence, 24 h; stronger effect = lower value; DMSO median 0, no signal -100. GFP signal change (wild-type ribosome), % (test concentration not listed). hit rate 1.6% among 350,000. AID 720706;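 active means significant combined selectivity score with lowered wild-type GFP, culture density cut under 30%, mutant RFP and density less affected; inactive means any of these conditions unmet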
Env fusion inh: blocks HIV Env-driven cell-cell fusion | HeLa-JRFL Env/CEM21 cell fusion, luciferase | inhibition, % at 12.3 µM | hit rate 1.1% among 360,000 | AID 651610;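 active means mean replicate inhibition score of at least 50 and every replicate individually at or above 50; inconclusive means only one of the two criteria met; inactive means mean below 50 and not all replicates reaching 50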
FN deposition inh: fibronectin deposition inhibition | AID 743247 | hit rate 0.086% among 350,000 | AH1F fibroblasts, Alexa488-fibronectin deposition fluorescence, overnight | inhibition, % at 12.6 µM;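 active means mean inhibition across replicates of 30% or more, regardless of how many single replicates reach that level; inconclusive means mean under 30% yet at least half of replicates reach 30%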
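Assay system: AH1F fibroblasts / Quantity: 10000 cells per well / Medium: DMEM plus 2% serum, read in PBS / Reagent: labelled fibronectin 24 nM / Dosing: single dose, pinned / Times: 1 h cell attachment, overnight exposure to compound and label / Signal: fluorescence, ex 485 nm, em 525 nm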
PglD inh: PglD (C. jejuni) enzyme inhibition | purified PglD enzyme, DTNB colorimetric CoA detection | inhibition, % at 12.5 µM | hit rate 0.098% among 360,000 | AID 602405; in the data active means inhibition above about 16%, passing the limit was not always enough; inconclusive means no clear call, values can overlap the other calls
Each line names hits and unclear results; the compound was inactive in the other large screens; ! = not confirmed by another sample; [ ] = dose if it differs, or a comment.

Cc1ccc(CNC(=S)NC2CCC(C(C)(C)C)CC2)cc1 (stereo not given)	DENV2 CPE rescue inconclusive (no result: PGC1a acetyl inh)
C[C@H]1CN([C@@H](C)CO)S(=O)(=O)c2ccc(-c3ccc(F)cc3)cc2O[C@@H]1CN(C)C(=O)C1CCCCC1	DENV2 CPE rescue 52
O=C(N/N=C/C=C/c1ccccc1[N+](=O)[O-])c1cc(-c2ccccc2)n[nH]1	Ecoli rRNA inh -34.3 (no result: PGC1a acetyl inh, PglD inh)
Cc1cccc(NC(=O)c2ccc(Cl)c(S(=O)(=O)N3CCc4ccccc43)c2)n1	none
O=C(NCC1CCN(C(=O)C(=O)c2cc3ccccc3o2)CC1)c1ccc2c(c1)OCO2	none (no result: PGC1a acetyl inh, PglD inh)
O=C(Nc1cccc(F)c1)N1CC(=O)N2[C@H](CO)[C@@H](c3ccc(-c4ccccc4)cc3)[C@H]2C1	none (no result: Env fusion inh, FN deposition inh, PglD inh)
C[C@H]1COCc2cn(nn2)CCCC(=O)N1	none (no result: PGC1a acetyl inh, DENV2 CPE rescue, Env fusion inh, PglD inh)
C[C@H]1CN([C@@H](C)CO)C(=O)c2cc(C#Cc3ccc(F)cc3)cnc2O[C@@H]1CN(C)Cc1ccccn1	none (no result: FN deposition inh)
COc1cc2ccccc2cc1C(=O)NC1CCCC1	Ecoli rRNA inh -21 (no result: Env fusion inh)
C[C@H]1CN([C@@H](C)CO)C(=O)c2cccc(NS(=O)(=O)c3ccccc3)c2O[C@@H]1CN(C)Cc1ccc(C(=O)O)cc1	DENV2 CPE rescue 31
COc1ccc(-c2cccc(NS(=O)(=O)c3ccccc3[N+](=O)[O-])c2)nn1	none
O=Cc1s/c(=N\S(=O)(=O)c2ccccc2)n(CCCCl)c1Cl	FN deposition inh 52 (no result: PGC1a acetyl inh, DENV2 CPE rescue, PglD inh)
CCOC(=O)C1C(C(C)=O)=C(c2ccccc2)c2ccccc2N1S(=O)(=O)C(F)(F)F (stereo not given)	none (no result: FN deposition inh)
COc1ccccc1CNC(=O)C[C@@H]1C[C@H]2c3cc(NC(=O)C4CCOCC4)ccc3O[C@H]2[C@H](CO)O1	none
Cc1ccc(S(=O)(=O)NNC(=S)Nc2ccc(Cl)cc2)cc1	Ecoli rRNA inh -28 (no result: PGC1a acetyl inh, PglD inh)
CC(C)NC(=O)N1CC2(C1)[C@@H](c1ccccc1)[C@@H](CO)N2C(=O)C1CC1	none (no result: Env fusion inh, PglD inh)
COc1ccc2c3c([nH]c2c1)[C@H](CO)N(C)CC31CN(C(=O)C2CC2)C1	DENV2 CPE rescue 45 (no result: Env fusion inh, PglD inh)
C[C@H](CO)N1C[C@H](C)[C@H](CN(C)Cc2cncnc2)Oc2cc(C3=CCCCC3)ccc2S1(=O)=O	DENV2 CPE rescue 30 (no result: FN deposition inh)
CCN(CC)C(=O)C1CCN(Cc2cccc(OCc3ccccc3)c2)CC1	none (no result: DENV2 CPE rescue, Ecoli rRNA inh)
C[C@@H]1CCCCO[C@@H](CN(C)Cc2ccc(C(F)(F)F)cc2)[C@@H](C)CN([C@@H](C)CO)C(=O)c2cc(NC(=O)c3ccccc3)ccc2O1	none (no result: FN deposition inh)
C[C@@H]1CCCCO[C@H](CN(C)S(=O)(=O)c2ccc(Cl)cc2)[C@H](C)CN([C@@H](C)CO)C(=O)c2cc(NS(=O)(=O)c3ccc(Cl)cc3)ccc2O1	none
COc1ccc2c3c([nH]c2c1)[C@@H](CO)N(C(=O)Nc1ccc(F)cc1)CC31CN(Cc2ccc(F)cc2)C1	DENV2 CPE rescue 32 (no result: PGC1a acetyl inh, Env fusion inh, FN deposition inh, PglD inh)
N=c1c2c(ncn1CCCO)Oc1ccc3ccccc3c1C2c1ccccc1 (stereo not given)	Ecoli rRNA inh -19.4
C[C@H](CO)N1C[C@H](C)[C@@H](CN(C)S(=O)(=O)c2ccc(Cl)cc2)Oc2ccc(NC(=O)CCC(F)(F)F)cc2C1=O	none (no result: Env fusion inh, FN deposition inh)
COc1ccc(CCC(C)NCCc2ccc(Cl)cc2Cl)cc1 (stereo not given)	Env fusion inh 55 (no result: PGC1a acetyl inh)
O=C(NCc1ccc2c(c1)OCO2)c1nc(S(=O)(=O)Cc2ccccc2)ncc1Cl	Env fusion inh inconclusive
COc1cccc(S(=O)(=O)Nc2ccc3c(c2)C(=O)N(C)C[C@H](OC)[C@@H](C)CN[C@H](C)CO3)c1	none
COC(=O)c1nn(-c2ccccc2)c(=O)cc1Oc1ccc(Cl)cc1	Env fusion inh 122 (no result: DENV2 CPE rescue, Ecoli rRNA inh)
Cc1cccc(N(C)c2cc(-c3ccc(F)cc3)nc3ccnn23)c1	Env fusion inh 63 (no result: Ecoli rRNA inh)
NC(=O)CC(NC(=O)c1ccc(Br)cc1)c1ccc(NCCc2ccc(F)cc2)c([N+](=O)[O-])c1 (stereo not given)	none (no result: PGC1a acetyl inh)
COc1cc(/C=N/NS(=O)(=O)c2ccc3ccccc3c2)ccc1OCc1ccc(C(=O)O)cc1	Ecoli rRNA inh -23
O=C(Nc1oc2ccccc2c(=O)c1-c1ccc(Br)cc1)c1ccco1	none
CC1(C(=O)NCc2ccccc2)CN(S(C)(=O)=O)CC(=O)N1CCc1ccc(O)cc1 (stereo not given)	DENV2 CPE rescue 26.0 (no result: PGC1a acetyl inh, PglD inh)
CN(C)CCCN(C(=O)CCc1ccccc1)c1nc2c(F)cccc2s1	none (no result: DENV2 CPE rescue, Ecoli rRNA inh, Env fusion inh, FN deposition inh)
CNC(=S)Nc1cc(S(=O)(=O)Nc2cc(Cl)ccc2Cl)ccc1N1CCCC1	Ecoli rRNA inh -27
CC(=O)NC[C@H]1O[C@@H](n2ccc(N)nc2=O)[C@H](O)[C@@H]1O	none (no result: Env fusion inh)
C[C@@H]1CN([C@H](C)CO)C(=O)c2cc(NC(=O)Nc3ccc(F)cc3)ccc2O[C@@H](C)CCCCO[C@H]1CN(C)S(=O)(=O)c1cccs1	DENV2 CPE rescue 47.0!
C[C@H]1CN([C@@H](C)CO)C(=O)Cc2cc(NC(=O)Nc3cccc4ccccc34)ccc2O[C@H]1CN(C)CC1CCCCC1	none (no result: FN deposition inh)
C[C@H]1CN([C@@H](C)CO)C(=O)Cc2cc(NC(=O)C3CC3)ccc2O[C@@H]1CN(C)C(=O)Nc1ccc2c(c1)OCO2	none (no result: FN deposition inh)
CCOC(=O)C1CSCCS(=O)(=O)N1Cc1cc(F)ccc1Br (stereo not given)	DENV2 CPE rescue inconclusive, Ecoli rRNA inh -34 (no result: PGC1a acetyl inh, PglD inh)
C[C@@H]1CN([C@@H](C)CO)C(=O)CCCn2cc(nn2)CO[C@@H]1CN(C)C(=O)Nc1ccccc1	none (no result: DENV2 CPE rescue, Env fusion inh, PglD inh)
C[C@H](CO)N1C[C@H](C)[C@H](CN(C)Cc2ccc(C(F)(F)F)cc2)Oc2ccc(NC(=O)C3CCCCC3)cc2CC1=O	none
CC(C)C#Cc1ccc([C@@H]2[C@H](CO)N3CCCCN(S(=O)(=O)Cc4ccccc4)C[C@@H]23)cc1	Ecoli rRNA inh -42 (no result: Env fusion inh, FN deposition inh)
COc1ccc(NC(=O)Nc2cccc3c2O[C@@H](CN(C)C(=O)Nc2ccc4c(c2)OCO4)[C@@H](C)CN([C@@H](C)CO)C3=O)cc1	DENV2 CPE rescue 27 (no result: Env fusion inh, FN deposition inh)
COc1ccc(NC(=O)N(C)C[C@H]2OCCCC[C@H](C)Oc3ccc(NS(=O)(=O)c4ccccc4)cc3C(=O)N([C@@H](C)CO)C[C@@H]2C)cc1	none
CCCCN1C(=O)C(O)(c2ccccc2)c2cc(Br)ccc21 (stereo not given)	Env fusion inh 85
CNc1ccccc1C(=O)OCC(=O)c1ccccc1	DENV2 CPE rescue 32.0 (no result: Ecoli rRNA inh, FN deposition inh)
CCOc1ccc(NCC(=O)c2ccc(C)cc2)cc1	Ecoli rRNA inh -33 (no result: PglD inh)
O=C(COC(=O)CN1C(=O)NC2(CCCC2)C1=O)Nc1ccc(C(F)(F)F)cc1[N+](=O)[O-]	DENV2 CPE rescue 32 (no result: PGC1a acetyl inh)
CC(=O)Oc1ccc2c(=O)c(-c3ccccc3)coc2c1	Ecoli rRNA inh -24 (no result: FN deposition inh, PglD inh)
Cc1ccc(CNC(=O)c2ccc(N(C)S(=O)(=O)c3ccccc3)cc2)cc1	Ecoli rRNA inh -33.0
O=C(C[C@@H]1C=C[C@H](NC(=O)c2ccccc2)[C@@H](CO)O1)Nc1ccc(-c2ccccc2)cc1	none
